Assay results of several laboratories.
Each line is one published result; the experiments were not run side by side.
Target: Serine/threonine-protein kinase DCLK2 (DCLK2, Homo sapiens, UniProt Q8N568)
Sequence (Q8N568 1-766, as in one of the studies): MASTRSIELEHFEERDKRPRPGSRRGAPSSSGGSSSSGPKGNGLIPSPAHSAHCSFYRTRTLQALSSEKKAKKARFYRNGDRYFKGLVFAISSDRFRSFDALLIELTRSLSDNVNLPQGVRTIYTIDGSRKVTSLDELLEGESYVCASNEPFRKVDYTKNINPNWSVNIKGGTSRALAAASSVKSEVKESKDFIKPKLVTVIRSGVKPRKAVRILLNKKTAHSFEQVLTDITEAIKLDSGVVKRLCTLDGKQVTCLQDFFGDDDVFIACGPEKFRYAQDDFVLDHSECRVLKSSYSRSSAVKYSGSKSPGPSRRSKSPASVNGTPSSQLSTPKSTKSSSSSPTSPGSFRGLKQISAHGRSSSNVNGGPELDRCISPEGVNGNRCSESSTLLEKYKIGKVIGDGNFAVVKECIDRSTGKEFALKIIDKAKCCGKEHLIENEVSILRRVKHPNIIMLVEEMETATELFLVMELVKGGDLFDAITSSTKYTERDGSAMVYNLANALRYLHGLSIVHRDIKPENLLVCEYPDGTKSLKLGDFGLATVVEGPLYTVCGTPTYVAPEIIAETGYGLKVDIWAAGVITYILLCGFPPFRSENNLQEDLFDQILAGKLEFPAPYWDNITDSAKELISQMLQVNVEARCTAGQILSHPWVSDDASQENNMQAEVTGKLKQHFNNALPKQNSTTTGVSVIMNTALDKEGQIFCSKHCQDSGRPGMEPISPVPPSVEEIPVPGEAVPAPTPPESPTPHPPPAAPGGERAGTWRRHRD

| SMILES | effect on | mode | method | concentration | endpoint | result |
| --- | --- | --- | --- | --- | --- | --- |
| CC(C)(O)[C@H]1CC[C@H](Nc2ccc3ncc(-c4cccc(C(F)(F)F)c4)n3n2)CC1 | enzyme activity | inhibitor |  | 1 µM | remaining activity | 95.3% |
| Cn1cncc1C1=CN(c2ncnc3[nH]cnc23)CCS1 | enzyme activity | inhibitor | radiometric | 2 µM | inhibition | 14.2% |
| CCN(CC)CCNC(=O)c1c(C)[nH]c(/C=C2\C(=O)Nc3ccc(F)cc32)c1C | enzyme activity | inhibitor |  | 10 µM | inhibition | 69% |
| COc1cc(Cl)c(C(=O)N[C@@H](CN[C@H]2CC[C@@H](N)CC2)Cc2ccc(C#N)cc2)cc1-c1ccc(CN[C@H](C)c2ccc(C)cc2)o1 | enzyme activity | inhibitor |  | 1 µM | remaining activity | 96% |
| CCCOc1ccc([C@H]2[C@H](C(=O)O)[C@@H](c3ccc4c(c3)OCO4)CN2CC(=O)Nc2c(CC)cccc2CC)cc1 | cell-free assay |  | competition with immobilised ligand | 1 µM | remaining binding | 77% |
| CC(C)(C)c1nc2c(s1)c1nc(N)ncc1c1ccc(NS(=O)(=O)c3c(F)cccc3F)c(F)c12 | enzyme activity | inhibitor | radiometric | 1 µM | remaining activity | 90% |
| CNC(=O)c1cc(Oc2ccc(NC(=O)Nc3ccc(Cl)c(C(F)(F)F)c3)cc2)ccn1 | cell-free assay |  |  | 0.5 µM | remaining signal | 102% |
| Cc1ccc(Nc2nccc(N(C)c3ccc4c(C)n(C)nc4c3)n2)cc1S(N)(=O)=O | enzyme activity | inhibitor |  | 10 µM | inhibition | -19% |
| CCCS(=O)(=O)Nc1ccc(F)c(C(=O)c2c[nH]c3ncc(-c4ccc(Cl)cc4)cc23)c1F | enzyme activity | inhibitor |  | 1 µM | inhibition | < 10% |
| CC/C(=N\NC(=O)NCc1cccc(O)c1)c1ccc(O)c(C)c1O | enzyme activity | inhibitor |  | 0.1 µM | inhibition | -8.9% |
| N#Cc1ccc(Nc2ccc3[nH]c(=O)[nH]c3c2)c(Cl)c1 | cell-free assay |  | competition with immobilised ligand | 1 µM | remaining binding | 100% |
| Cc1sc(C(=O)NC2COC2)cc1-n1cc(NC(=O)Nc2c(F)cccc2Cl)cn1 | enzyme activity | inhibitor |  | 10 µM | remaining activity | 107% |
| O=C1Nc2ccc(Cl)cc2C1=Cc1cc(Cl)c(O)c(Cl)c1 | cell-free assay |  |  | 0.5 µM | remaining signal | 98% |
| Cc1c(NC(=O)c2cc(C(N)=O)nc3cc(F)ccc23)c(C(F)(F)F)nn1Cc1ccc(C(C)(C)C)cc1 | cell-free assay |  | competition with immobilised ligand | 1 µM | remaining binding | 83% |
| COc1cc2ncnc(Nc3ccc(Oc4ccccc4)c(C)c3C)c2cc1OC | enzyme activity | inhibitor |  | 1 µM | inhibition | 3% |
| Nc1cnc(N2CCc3cc(S(=O)(=O)Nc4c(F)cc(Cl)cc4F)cc(N4CCCC4=O)c32)nc1 | cell-free assay |  | competition with immobilised ligand | 1 µM | remaining binding | 100% |
| Cc1ccc(NC(=O)c2ccc(CN3CCN(C)CC3)cc2)cc1Nc1nc(-c2cccnc2)cs1 | cell-free assay |  |  | 0.5 µM | remaining signal | 102% |
| CNC(=O)Nc1ccc2c(c1)CC[C@@]21OC(=O)N(CC(=O)N(Cc2ccc(F)cc2)[C@@H](C)C(F)(F)F)C1=O | cell-free assay |  | competition with immobilised ligand | 1 µM | remaining binding | 70% |
| CCN(CC)c1ccc(C2=NNC(=O)CC2C)cc1[N+](=O)[O-] (centres unmarked) | enzyme activity | inhibitor |  | 10 µM | remaining activity | 102% |
| CS(=O)(=O)NCC[C@H](NC(=O)c1cncc2c1cnn2-c1ccc(F)cc1)c1ccnc(S(C)(=O)=O)c1 | cell-free assay |  | competition with immobilised ligand | 1 µM | remaining binding | 100% |
| Cc1ccc(NC(=O)c2ccc(C)c(C(F)(F)F)c2)cc1C#Cc1nn(C2CCC(O)CC2)c2ncnc(N)c12 (centres unmarked) | cell-free assay |  |  | 10 µM | remaining signal | 102% |
| N#CCCc1ccc2c(c1)-c1[nH]c3ccc([N+](=O)[O-])cc3c1CC(=O)N2 | cell-free assay |  |  | 0.5 µM | remaining signal | 104% |
| CO[C@H]1CC[C@H](CNc2ccc(S(=O)(=O)NC(=O)c3ccc(N4CCN(CC5=C(c6ccc(Cl)cc6)CC(C)(C)CC5)CC4)cc3Oc3cnc4[nH]ccc4c3)cc2[N+](=O)[O-])CC1 | cell-free assay |  | competition with immobilised ligand | 1 µM | remaining binding | 100% |
